# Source: PubChem BioAssay (The Scripps Research Institute Molecular Screening Center)
# An excerpt weighted towards active compounds, which were near 2.7% of everything screened.
# VIM-2 inh = VIM-2 metallo-beta-lactamase inhibitors, primary screen, biochemical, epi-absorbance readout, Pseudomonas aeruginosa enzyme; purified VIM-2, nitrocefin hydrolysis, epi-absorbance fluorescence; actives 0.89% (n = 290,000); inhibition, % at 5.6 µM; AID 1527, 2009;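 active means inhibition above the mean of all tested compounds plus 3 SD, cutoff set per screening run, cut at about 7.5% in these data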;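 further: red hydrolysis product quenches plate fluorescence so inhibitors raise well fluorescence; 0% = enzyme with DMSO and 100% = DMSO without enzyme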
# Fh CTSL1 inh = Fasciola hepatica cathepsin L1 inhibitors, primary screen, counter-screen for PFM18AAP inhibitor project, biochemical, QFRET, fluorogenic peptide substrate | AID 1906, 2009 | inhibition, % at 5.96 µM | recombinant F. hepatica cathepsin L1, Z-Leu-Arg-MCA fluorescence | actives 0.49% (n = 300,000);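 active means inhibition above the mean of all tested compounds plus 3 SD, set per screening campaign, cut at about 17% in these data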;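 further: 0% = plate median of test compound wells and 100% = 1 µM Z-Phe-Ala-diazomethylketone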
# IMP-1 inh-1 = IMP-1 metallo-beta-lactamase inhibitors, primary screen, biochemical, epi-absorbance readout, Pseudomonas aeruginosa enzyme | inhibition, % at 5.6 µM | purified IMP-1, nitrocefin hydrolysis, epi-absorbance fluorescence | actives 0.45% (n = 290,000);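 active means inhibition above the mean plus 3 SD of all compounds in the same screening run, cut at about 4.5% in these data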;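 further: 0% = IMP-1 with DMSO and 100% = DMSO wells lacking enzyme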
#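 Assay system: purified IMP-1; Quantity: IMP-1 0.2 nM before substrate addition; Medium: HEPES buffer pH 7.1 with ZnSO4 and Brij 35; Incubation: 15 min enzyme–compound preincubation, then 25 min nitrocefin reaction, 25 °C; Signal: fluorescence quenching readout, ex 480/em 530 nm; Controls: DMSO with and without IMP-1; Repeats: singlicate testing.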
# PfM18AAP inh = PfM18AAP inhibitors, malaria aminopeptidase, primary screen, biochemical, QFRET, recombinant enzyme; AID 1822, 2009; inhibition, % at 7.35 µM; actives 1.2% (n = 290,000); H-Glu-NHMec fluorogenic cleavage;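 active means inhibition above the campaign mean inhibition over all tested compounds plus 3 SD, cut at about 28% in these data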;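 further: 0% = plate median of test compound wells and 100% = 2 mM ZnCl2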
# IMP-1 inh-2 = IMP-1 metallo-beta-lactamase inhibitors, confirmation, selectivity assay for selective VIM-2 inhibitor project, biochemical, epi-absorbance readout, triplicate. inhibition, % at 5.6 µM. AID 1856, 2009. 1,300 tested, under 10 active. shares compounds with VIM-2 inh. purified IMP-1, nitrocefin hydrolysis, epi-absorbance fluorescence; call rule not given here;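 further: 0% = enzyme with vehicle and 100% = vehicle without enzyme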
# VIM-2 FRET inh = VIM-2 inhibitors in FRET format, confirmation, artefact control for selective VIM-2 inhibitor project, biochemical, epi-absorbance artifact exclusion; shares compounds with VIM-2 inh; purified VIM-2, CCF2 FRET substrate hydrolysis; actives 23% (n = 1,300); inhibition, % at 5.6 µM;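 active means inhibition above the mean of all tested compounds plus 3 SD, cut at about 19% in these data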;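 further: 0% = VIM-2 plus DMSO and 100% = no enzyme wells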
# TEM-1 inh = TEM-1 serine beta-lactamase inhibitors, counter-screen for VIM-2 inhibitor project, biochemical, epi-absorbance, HTS. shares compounds with VIM-2 inh. inhibition, % at 5.6 µM. actives 3% (n = 1,300). Purified TEM-1, nitrocefin hydrolysis, epi-absorbance fluorescence;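 active means inhibition above that campaign's mean inhibition plus 3 SD, cut at about 0.46% in these data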;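 further: 0% = TEM-1 with DMSO and 100% = TEM-1 with 100 µM potassium clavulanate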
# Target sequence (P62593 whole entry, looked up): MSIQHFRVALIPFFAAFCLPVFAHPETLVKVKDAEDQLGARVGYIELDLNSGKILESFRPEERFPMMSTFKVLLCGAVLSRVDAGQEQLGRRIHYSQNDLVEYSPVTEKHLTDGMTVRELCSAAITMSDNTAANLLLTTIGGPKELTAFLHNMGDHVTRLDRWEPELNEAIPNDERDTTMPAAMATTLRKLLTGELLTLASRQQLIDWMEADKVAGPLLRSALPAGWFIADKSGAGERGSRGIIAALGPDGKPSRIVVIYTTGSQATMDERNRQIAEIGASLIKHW
# VIM-2 confirm 2 = VIM-2 metallo-beta-lactamase inhibitors, confirmation, biochemical, epi-absorbance, hits shared with IMP-1 screen; shares compounds with VIM-2 inh; purified VIM-2, nitrocefin hydrolysis; inhibition, % at 5.6 µM; actives 96% (n = 1,300); AID 2187, 2009;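 active means inhibition of the VIM-2 beta-lactamase enzyme above about 11% from the earlier first-round screen, limit read from the data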;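 further: 0% = VIM-2 with DMSO and 100% = buffer wells without enzyme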
# * marks the source's active call; other numbers are inactive results; . = not tested or not shown.
SMILES,VIM-2 inh,Fh CTSL1 inh,IMP-1 inh-1,PfM18AAP inh,IMP-1 inh-2,VIM-2 FRET inh,TEM-1 inh,VIM-2 confirm 2
COc1ccc(-c2cc(C(F)(F)F)n3nc(C(=O)N4CCN5CCCC5C4)cc3n2)cc1OC (configuration not stated),26*,7,-1,4,-3,0,-6,40*
CCOC(=O)N1CCC(NC(=O)c2ccc3c(c2)N=C(CC)c2ccccc2S3)CC1,-1,-3,-4,3,.,.,.,.
CCn1c(SCC(=O)N2CCc3ccccc32)nnc1-c1ccco1,-4,3,-3,-3,.,.,.,.
CCc1cc(=O)oc2cc(C)cc(OCC(=O)NCCCn3ccnc3)c12,51*,1,0,0,-3,-2,-7,61*
O=C(Cc1ccc(Cl)c(Cl)c1)Nc1ccc(S(=O)(=O)Nc2ncccn2)cc1,-4,4,-3,-6,.,.,.,.
CCCc1cc(=O)oc2c3c(cc(OCC(=O)NCCCn4ccnc4)c12)OC(C)(C)CC3,17*,1,0,4,-3,-16,-4,28*
CCn1c(=O)c2cc(C(=O)NCCN(C)C)sc2c2ccccc21,13*,2,-1,1,-2,1,-5,20*
Cc1nnc(SCC(=O)NNC(=O)C(C)C)[nH]c1=O,-5,2,-2,-1,.,.,.,.
Cc1ccc(S(=O)(=O)NC(Cc2ccccc2)C(=O)O)cc1C (configuration not stated),-2,-5,-2,-3,.,.,.,.
CC(=O)Nc1cccc(-c2nnc(SCC(=O)n3c4c(c5ccccc53)CCCC4)n2C)c1,15*,0,-2,1,-4,9,-9,5
COc1ccc(C(=O)NC(C)c2ccc(-n3ccnc3)cc2)c(OC)c1OC (configuration not stated),30*,0,-2,-5,-4,-6,-7,40*
Cc1c(N2C(=O)/C(=C\c3cccc4ccccc34)SC2=S)c(=O)n(-c2ccccc2)n1C,62*,1,-3,0,0,33*,-3,30*
CC(=O)Nc1ccc(Nc2nc(C)nc3c2oc2ccccc23)cc1,18*,1,0,6,-4,1,-7,29*
N#Cc1cnc(SCC(=O)NNC(=O)COc2cccc3ccccc23)nc1N,-3,2,2,9,.,.,.,.
O=C(CC(=O)Nc1ccc(Br)cc1)Nc1ccc(Br)cc1,0,-6,-1,-2,.,.,.,.
Cc1cc(OCC(=O)NCCCn2ccnc2)c2c(C)c(C)c(=O)oc2c1,80*,-1,-2,-4,-4,-3,-9,85*
Cc1ccc(C)c(C(=O)OCC(=O)N(C)c2ccccc2)c1,-2,0,-2,0,.,.,.,.
COC(=O)c1ccccc1NC(=O)c1ccccc1OC,0,-2,-3,1,.,.,.,.
CSCc1ccc(C(=O)N2CCC(N3CCC(C(=O)NC(C)C)CC3)CC2)o1,-2,1,-1,9,.,.,.,.
C=CCn1c(SCC(=O)N2CCN(CCO)CC2)nc2sc3c(c2c1=O)CCC3,50*,2,0,-3,-3,1,-9,64*
Cc1cc(C)n2c(Br)c(CSc3nc4ccccc4s3)nc2n1,23*,-3,-2,9,-3,69*,-6,47*
COc1ccc(/C=C2\CCCc3c2nc2ccccc2c3C(=O)OCC(=O)c2c(N)n(C)c(=O)n(C)c2=O)cc1,14*,1,0,19,-3,3,-6,6
COc1cc2c(cc1OC)C(c1ccc(-c3ccccc3Cl)o1)=NCC2,19*,2,-1,2,-2,8,-5,28*
Oc1cccc(/C=N/Nc2ccc(Cl)nn2)c1,0,5,0,6,.,.,.,.
CN1CCN(C(=O)/C(=C/c2cccs2)NC(=O)c2cccs2)CC1,17*,0,-4,7,-3,-2,-7,2
SMILES,VIM-2 inh,Fh CTSL1 inh,IMP-1 inh-1,PfM18AAP inh,IMP-1 inh-2,VIM-2 FRET inh,TEM-1 inh,VIM-2 confirm 2
O=c1[nH]nc(-c2ccc(NCCCO)c([N+](=O)[O-])c2)c2ccccc12,24*,-2,-1,3,-2,3,-2,34*
Cc1c(O[C@@H]2O[C@H](CO)[C@@H](O)[C@H](O)[C@H]2O)ccc2c1oc(=O)c1ccccc12,25*,.,-4,-5,-3,0,-8,35*
CSc1sc(C(=O)NC(=O)NCc2ccncc2)c(C)c1-c1ccon1,32*,3,-2,13,-3,-7,-6,42*
O=C(NC(=S)Nc1ccc(S(=O)(=O)N2CCCCC2)cc1)c1ccccc1,-5,3,-3,-7,.,.,.,.
Cc1ccc(S(=O)(=O)n2[nH]c(=O)cc2NC(=O)c2cccs2)cc1,70*,0,0,-8,-4,91*,-6,84*
O=C(NCC(=O)N1CCN(C(=O)c2ccco2)CC1)c1ccc(Br)cc1,-2,-1,-2,-1,.,.,.,.
Cc1nc(N2CCCCC2)c2c(C)c(C(=O)Nc3ccc4c(c3)OCCO4)sc2n1,-2,6,-2,5,.,.,.,.
CCN(CC)c1ccc(-c2nn3c(-c4ccccc4OC)nnc3s2)cc1,13*,4,-4,0,-4,-9,-8,1
CCN(CC)CCCNC(=O)c1cc2c(Cl)nc3ccccc3c2s1,22*,0,-1,5,-2,6,-6,32*
CC(=O)Nc1ccc(Oc2nc(C(F)(F)F)nc3ccccc23)cc1,21*,-2,-2,-9,-3,0,-5,30*
COc1ccc(OC)c(Nc2nc(-c3sc(NC(=O)C(C)(C)C)nc3C)cs2)c1,-2,2,-2,0,.,.,.,.
Cc1nc2ncccn2c1-c1csc(Nc2ccc(S(N)(=O)=O)cc2)n1,17*,3,-3,24,-2,-3,-7,28*
Cc1noc(C)c1COc1cccc(C(=O)Nc2ccc(OCc3ccccc3)cc2)c1,-1,4,1,3,.,.,.,.
CCNS(=O)(=O)c1ccc(NC(=O)c2ccc(Cn3cc(Br)cn3)o2)cc1,-4,-1,-1,0,.,.,.,.
